Data on 28 compounds can be found in ChEMBL document CHEMBL1125744, “Preparation, characterization, and anticancer activity of a series of cis-PtCl2 complexes linked to anthraquinone intercalators” (1991).

What all share (type): functional
Assay [1] deals with P388. Kind of assay: In vitro inhibition of P388 murine leukemia cell (R/ADR) growth. Conditions: Mus musculus; for EC50: read-out: ED50 (the source's name). The gist of the method: (§1)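 P388 murine leukemia cells (S/ADR) or multidrug-resistant P388/ADR subline (R/ADR), kept exponential in suspension in RPMI 1640 + 10% heat-inactivated FCS, 10 μM 2-mercaptoethanol, penicillin/streptomycin; seeded 10⁵ cells/mL, exposed to graded concentrations for 4 days. Density counted daily by Coulter counter; growth rate from linear regression of log density vs time, expressed as % of control; ED50 read from dose-effect curves.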

The subject of assay [2] is P388. Kind of assay: In vitro inhibition of P388 murine leukemia cell (S/ADR) growth. As to conditions: Mus musculus; for EC50: read-out: ED50 (the source's name). The gist of the method:
as §1

The species entered for assay [3] is Mus musculus. In words: Lethal dose against DBA/2 mice was determined.
Assay [4] is described as follows: T/C ratio of the compound.
Assay [5] is described as follows: T/C ratio with the optimal dose mg/Kg in parenthesis.

Broadly, the LD50 is the dose at which mortality reaches 50%. High values mean a less toxic substance, low ones a more toxic substance.

As for `O=C1c2ccccc2C(=O)c2c(NCCCNCCNCCO)cccc21`, the EC50 in assay [1] is > 10 µM; in assay [2], 20 µM.
Taken in the same sequence, the figures for `NCCNCCOCCOc1cccc2c1C(=O)c1ccccc1C2=O` were > 60 µM and 0.2 µM.
In the same order, the values of `NCCCOc1cccc2c1C(=O)c1ccccc1C2=O` are > 10 µM and 10 µM.
As for `NCCCCCCCCCCCCNc1cccc2c1C(=O)c1ccccc1C2=O`, the EC50 amounted to 20 µM in assay [1] and 60 µM in assay [2].
Consider `NCCNCCCCCCNc1cccc2c1C(=O)c1ccccc1C2=O`, for which, in assay [3], the LD50 amounted to 200 mg/kg. For the same compound, the EC50 in assay [1] worked out at 8 µM; in assay [2], 4.5 µM.
Consider `NCCNCCCNc1cccc2c1C(=O)c1ccccc1C2=O`, for which the EC50 in assay [1] worked out at 8 µM; in assay [2], 4.5 µM.
Consider `NCCCNc1cccc2c1C(=O)c1ccccc1C2=O`, for which the EC50 in assay [1] was 45 µM; in assay [2], 20 µM.
As to `NCCCCNc1cccc2c1C(=O)c1ccccc1C2=O`, the LD50 in assay [3] is 200 mg/kg. The EC50 in assay [1] turned out to be 50 µM; in assay [2], 40 µM.
Take `NCCNCCCOc1cccc2c1C(=O)c1ccccc1C2=O`: the EC50 was 60 µM in assay [1] and 6 µM in assay [2].
In turn, `NCCCCCCNc1cccc2c1C(=O)c1ccccc1C2=O` yielded a 50% lethal dose (LD50) in assay [3] of 133 mg/kg. Further, the EC50 in assay [1] and in assay [2] was 45 µM throughout.
Take `NCCNCCNc1cccc2c1C(=O)c1ccccc1C2=O`: the EC50 worked out at 8 µM in assay [1] and 4.5 µM in assay [2].
CISPLATIN: in assay [3], the LD50 turned out to be 6.6 mg/kg. Besides, the ED50 stood at 1.4 µM in assay [1] and 0.19 µM in assay [2]. Besides, the T/C in assay [4] came out at 134.
As to Pt(en)Cl2, the ED50 in assay [1] came out at 20 µM; in assay [2] it was 6 µM.
Consider “[[2-[[2-(Anthraquinon-1-ylamino)ethyl]amino]ethyl]-amine-N,N']dichloroplatinum”, for which the 50% lethal dose (LD50) in assay [3] was > 28 mg/kg. Further, the ED50 is > 60 µM in assay [1] and 0.2 µM in assay [2]. In addition, the T/C in assay [5] is 126.
“[[2-[[2-(Anthraquinon-1-ylamino)ethyl]amino]ethyl]-amine-N,N']diiodoplatinum”: the results for the ED50 in assay [1] and in assay [2] were 12 µM and 4.5 µM, respectively.
On to “[[2-[[3-(Anthraquinon-1-ylamino)propyl]amino]ethyl](2-hydroxyethyl)-amine-N,N']dichloroplatinum”, for which the ED50 in assay [1] is > 60 µM; in assay [2] it was > 30 µM.
On to “[[2-[[3-(Anthraquinon-1-ylamino)propyl]amino]ethyl]-amine-N,N']dichloroplatinum”, for which, in assay [3], the 50% lethal dose (LD50) was > 28 mg/kg. Also, the ED50 is > 60 µM in assay [1] and 0.45 µM in assay [2]. Further, the T/C in assay [5] is 130.
In the same order, the values of “[[2-[[3-(Anthraquinon-1-yloxy)propyl]amino]ethyl]-amine-N,N']dichloroplatinum” are > 28 mg/kg, 12 µM, 0.45 µM and 120.
For the compound “[[2-[[6-(Anthraquinon-1-ylamino)hexyl]amino]ethyl]-amine-N,N']dichloroplatinum”, the figures for the ED50 in assay [1] and in assay [2] were > 60 µM and 45 µM, respectively.
On to “cis-Bis[[3-(anthraquinon-1-ylamino)butyl]amide]dichloroplatinum”, for which the ED50 in assay [1] is > 60 µM; in assay [2], 8 µM.
Consider “cis-Bis[[3-(anthraquinon-1-ylamino)butyl]amide]diiodoplatinum”, for which the ED50 in assay [1] is > 60 µM; in assay [2], 40 µM.
Turning to “cis-Bis[[3-(anthraquinon-1-ylamino)dodecyl]amide]dichloroplatinum”, the ED50 is > 60 µM in assay [1] and 60 µM in assay [2].
As to “cis-Bis[[3-(anthraquinon-1-ylamino)dodecyl]amide]diiodoplatinum”, the ED50 in assay [1] was > 60 µM; in assay [2], 60 µM.
In the same order, the values of “cis-Bis[[3-(anthraquinon-1-ylamino)hexyl]amide]dichloroplatinum” are > 60 µM and > 60 µM.
Taken in the same sequence, the figures for “cis-Bis[[3-(anthraquinon-1-ylamino)hexyl]amide]diiodoplatinum” were > 60 µM and > 60 µM.
On to “cis-Bis[[3-(anthraquinon-1-ylamino)propyl]amide]diiodoplatinum”, for which the ED50 in assay [1] was > 60 µM; in assay [2] it was 40 µM.
Regarding “cis-Bis[[3-(anthraquinon-1-yloxy)propyl]amide]dichloroplatinum”, the ED50 in assay [1] and in assay [2] was > 10 µM each time.
Turning to “cis-Bis[[3-(anthraquinon-1-yloxy)propyl]amide]diiodoplatinum”, the ED50 in assay [1] and in assay [2] was > 10 µM throughout.
